# Compound activity: PubChem BioAssay, Broad Institute
# PGC1a acetyl inh – inhibitors of PGC1a acetylation signal, primary screen, cell-based, U2OS, AlphaScreen, inhibitor mode; 350,000 tested, 0.17% active; inhibition, % at 15.6 µM; AID 651687, 2012; AlphaScreen anti-acetyl-lysine; with virally co-expressed GCN5 acetyltransferase;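 active = every replicate shows inhibition of at least 40%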;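 note: 0% = neutral control wells and 100% = positive control wells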
# SIRT5 block – SIRT5 desuccinylase inhibitors, primary screen, biochemical, fluorescence imaging, single point, set 5; inhibition, % at 15 µM; NAD-dependent protein deacylase sirtuin-5, mitochondrial (Homo sapiens), Q9NXA8; 330,000 tested, 1.1% active; Purified SirT5, succinyl-peptide AMC, trypsin-coupled fluorescence; in the data active = inhibition above about 15%
# Target sequence (Q9NXA8 whole entry, looked up): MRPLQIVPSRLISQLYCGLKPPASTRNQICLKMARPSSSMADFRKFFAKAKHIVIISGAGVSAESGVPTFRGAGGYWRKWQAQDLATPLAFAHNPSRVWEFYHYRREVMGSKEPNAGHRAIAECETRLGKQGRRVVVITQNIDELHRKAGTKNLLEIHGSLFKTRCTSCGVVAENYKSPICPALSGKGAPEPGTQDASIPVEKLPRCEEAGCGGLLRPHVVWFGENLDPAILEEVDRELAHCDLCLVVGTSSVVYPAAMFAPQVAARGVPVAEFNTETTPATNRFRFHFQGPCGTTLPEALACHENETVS
# Cneo AK release – Cryptococcus neoformans cell lysis inducers, primary screen, AK release luminescence, single concentration; lysis activity, % at 15 µM; 360,000 tested, 0.2% active; AID 651654, 2012; C. neoformans lysis, adenylate kinase release luminescence, 4 h; normalised: neutral wells 0, clomiphene wells 100;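 active = mean lysis activity across replicates of at least 80%, whatever share of replicates individually reach that level; inactive = mean lysis activity below 80%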
#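 Material: C. neoformans cells; Schedule: 4 h static compound exposure, 37 °C, read 1 h post-reagent; Measured by: adenylate kinase release luminescence; Read-out: signal increase indicating cell lysis; Controls: Clomiphene as positive lysis control.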
# rRNA inh HTS – reduced GFP signal of wild-type E. coli, primary screen, bacterial rRNA inhibitor project, GFP/RFP fluorescence, OD600, single point; GFP signal change (wild-type ribosome), % (test concentration not listed); E. coli WT GFP vs humanized-ribosome RFP mutants, 24 h; hits give low values; DMSO median 0, no signal -100; AID 720706, 2013; 350,000 tested, 1.6% active;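 active = significant combined selectivity score with lowered wild-type GFP, culture density cut under 30%, mutant RFP and density less affected; inactive = any of these conditions unmet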
# S100A4 inh HTS – inhibitors of S100A4-myosin IIA peptide binding, primary screen, biochemical, fluorescence polarization, TAMRA-MyoIIA peptide | 360,000 tested, 0.14% active | Protein S100-A4 (Homo sapiens), P26447 | inhibition, % at 10.7 µM;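 active = mean inhibition of at least 70% across replicates, with every replicate also reaching that level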
# Target sequence (P26447 whole entry, looked up): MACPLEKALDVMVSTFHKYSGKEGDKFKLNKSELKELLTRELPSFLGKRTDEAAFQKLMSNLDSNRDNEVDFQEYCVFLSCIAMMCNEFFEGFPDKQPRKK
#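 Material: S100A4 monomer protein | Medium: HEPES pH 7.2 with CaCl2, KCl, NaCl, DTT, Triton | Reagent: Labelled myosin peptide probe, 5 nM | Doses: One dose per compound | Times: 5 min incubation before reading | Benchmarks: Neutral control DMSO, positive control TFP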
# C2C12 statin – suppressors of statin myotoxicity in C2C12 myotubes, primary screen, cell-based, single point, plate reader; C2C12 myotubes + simvastatin, ATP luminescence, 48 h; scaled: DMSO 0, geranylgeraniol control 100; rescue of ATP level, % at 7.49 µM; 330,000 tested, 0.78% active;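 active = mean ATP rescue above about 67%, or every replicate alone reaching that limit, limit read from the data, passing the limit was not always enough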;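 note: myotubes were challenged with 10 µM simvastatin during compound exposure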
# The depositor's hits bear a star; ? = inconclusive; nt = no result given. Compounds with a hit are over-represented: about 3% of the library has one in this group of screens.
SMILES,PGC1a acetyl inh,SIRT5 block,Cneo AK release,rRNA inh HTS,S100A4 inh HTS,C2C12 statin
Cc1ccc(S(=O)(=O)Nc2ccc3c(c2)C(=O)N([C@H](C)CO)C[C@@H](C)[C@@H](CN(C)S(=O)(=O)c2ccc(C)cc2)OCCCC[C@@H](C)O3)cc1,-28,4,0,4,103*,nt
NNC(=O)c1ccc(COc2ccccc2)cc1,8,-2,4,5,7,nt
COc1ccc(CNC(=O)CCOc2ccc(C(C)(C)C)cc2)cc1,10,nt,1,nt,nt,104*
CC(C)Cc1nnc(NS(=O)(=O)c2ccccc2)s1,-2,0,0,-17*,-3,-4
CC1=[N+](C)c2c(ccc3cccnc23)C1(C)C,12,-1,nt,-37,159*,nt
C[C@@H]1CCCCO[C@H](CN(C)S(=O)(=O)c2ccc(Cl)cc2)[C@H](C)CN([C@H](C)CO)C(=O)c2cc(NS(=O)(=O)c3cccs3)ccc2O1,-7,-1,75,1,-14,nt
CCOc1ccc(CNn2cnnc2)cc1,-8,1,5,-4,-3,-1
Cc1ccn2c(Nc3ccccc3C)c(-c3ccccn3)nc2c1,5,-2,3,-48,-10,-7
CCOC(=O)Cn1c(N2CCOCC2)nc2c1c(=O)[nH]c(=O)n2C,6,nt,2,nt,nt,118*
O=C1/C(=C\c2cc([N+](=O)[O-])ccc2O)SC(=S)N1Cc1ccc(Cl)cc1,-8,16*,-3,-52,-52,-20
COc1ccc(S(=O)(=O)Nc2ccc3c(c2)C(=O)N([C@@H](C)CO)C[C@H](C)[C@@H](CN(C)C(=O)Nc2ccccc2)OCCCC[C@H](C)O3)cc1,-6,nt,4,-6,nt,nt
O=C(C[C@H]1CC[C@H](NS(=O)(=O)c2ccccc2)[C@H](CO)O1)NCCN1CCCCC1,6,-2,-4,1,-9,3
C[C@@H]1CN([C@H](C)CO)C(=O)c2cc(NC(=O)Nc3ccc(C(F)(F)F)cc3)ccc2O[C@@H]1CN(C)C(=O)Nc1ccc(C(F)(F)F)cc1,10,6,46,1,106*,-57
COc1ccc(S(=O)(=O)N(C)C[C@@H]2OCCCC[C@@H](C)Oc3ccc(NS(=O)(=O)c4ccc(C)cc4)cc3C(=O)N([C@@H](C)CO)C[C@H]2C)cc1,-9,17*,-2,-4,12,11
Cc1nc2sc(C(c3ccc(Br)cc3)N3CC(C)OC(C)C3)c(O)n2n1 (stereo not drawn),0,nt,2,nt,nt,91*
COCC#Cc1ccc2c(c1)O[C@@H](CN(C)C(=O)C1CCC1)[C@H](C)CN([C@H](C)CO)S2(=O)=O,9,0,-1,-9,8,0
COC(=O)C1=C(C)NC2=C(C(=O)CCC2)C1c1ccc(-c2ccsc2C(=O)OC)o1 (stereo not drawn),nt,-6,nt,-24*,6,nt
CN=c1scc(-c2ccc(F)cc2)n1/N=C/c1ccc(O)c(O)c1,-3,0,nt,-41*,7,nt
O=C(Nc1ccncc1)c1ccc(Br)cc1,0,-2,1,8,9,12
COc1ccc(S(=O)(=O)N2CCC(O)(c3ccc(Cl)cc3)CC2)cc1OC,6,0,nt,-24*,-3,9
O=C(C[C@H]1CC[C@H]2[C@@H](COC[C@@H](O)CN2C(=O)c2ccc(F)cc2)O1)N1CCOCC1,0,1,105*,6,-4,2
C[C@@H]1CCCCO[C@@H](CN(C)Cc2ccc(C(F)(F)F)cc2)[C@H](C)CN([C@@H](C)CO)C(=O)c2cc(NC(=O)CCC(F)(F)F)ccc2O1,3,1,5,5,5,?
COc1ccccc1C(=O)NC(=S)N1CCc2ccccc21,nt,1,nt,-24*,-4,nt
CCOC(=O)c1sc(=S)n(-c2ccc(Cl)cc2)c1SC,-2,nt,-1,nt,nt,105*
Cc1cc(NC(=O)CSc2nc(C3CC3)nc3sc(C)c(C)c23)no1,-5,nt,0,nt,nt,32
SMILES,PGC1a acetyl inh,SIRT5 block,Cneo AK release,rRNA inh HTS,S100A4 inh HTS,C2C12 statin
Cn1c(=O)c(C#N)c(-c2ccc(F)cc2)c2cc(C(=O)c3cc(Cl)cc(Cl)c3O)cnc21,4,0,-2,-28*,-7,-60
Cc1ccc(CNC(=O)C2CCN(S(=O)(=O)c3ccc4c(c3)CC(C)N4C(=O)C3CC3)CC2)cc1 (stereo not drawn),-11,-6,12,-28*,-2,6
C[C@@H]1CN([C@H](C)CO)S(=O)(=O)c2ccc(C#Cc3ccc(F)cc3)cc2O[C@@H]1CN(C)S(=O)(=O)c1ccc(F)cc1,3,30*,1,7,-7,8
CC=Cc1ccc2n(c1=O)C[C@@H]1[C@@H](CO)[C@H](C(=O)Nc3ccc(-c4ccccc4)cc3)[C@H]2N1C(C)=O (mixture of isomers),nt,-7,nt,-2,-5,nt
COc1ccc(N2CCN(Cc3nc(-c4ccccc4)no3)CC2)cc1,-5,-1,nt,-19*,4,nt
O=C(O)CN1C(=O)/C(=C\c2ccccc2OCc2ccccc2)SC1=S,nt,0,0,-29,-3,-11
COc1ccc(NC(=O)c2cnn(-c3ccccc3)c2C)cc1,nt,-3,-6,1,-6,-10
COc1cccc(C(=O)NC2C(=O)N3C(C(=O)O)=C(COC(C)=O)CSC23)c1 (stereo not drawn),1,0,-3,3,-6,-25
O=C(Nc1ccccc1F)N1CC(=O)N2[C@H](CO)[C@H](c3ccc(-c4ccccc4)cc3)[C@@H]2C1,8,1,nt,-2,-44,nt
Cc1noc(C)c1NC(=O)N(C)C[C@@H]1Oc2c(cccc2N(C)C)C(=O)N([C@@H](C)CO)C[C@H]1C,0,2,-9,1,11,31
C[C@@H](O)C#Cc1cnc2c(c1)C(=O)N([C@@H](C)CO)C[C@H](C)[C@H](CN(C)C(=O)Cc1ccncc1)O2,2,-3,2,1,0,-4
C/C(=N/OC(=O)c1ccccc1Br)c1ccc(C)cc1,4,-3,-11,-18*,-3,1
O=C(Nc1cccc(F)c1)N1CC(=O)N2[C@H](C1)[C@H](c1ccc(C#Cc3cccnc3)cc1)[C@@H]2CO,21,0,nt,-2,-8,nt
CCSc1ncc(/C=N/Nc2ccccc2)n1C,4,nt,0,nt,nt,92*
Cc1ccccc1C(=O)Nn1cnnc1,-1,-5,2,8,-2,1
CCCCn1c(N)c(Sc2ccc([N+](=O)[O-])cc2)c(=O)[nH]c1=O,9,12,1,2,-4,-3
